Source: ChEMBL document CHEMBL1154956, “Stereospecific synthesis of oximes and oxime ethers of 3-azabicycles: A SAR study towards antimicrobial agents” (2010)
In brackets after ≈: the same amount, converted by molar mass.

Legend:
Type in all cases: functional
Candida parapsilosis = experiment: Antifungal activity against Candida parapsilosis by NCCLS broth microdilution method
How it was run: (§1)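 MIC90 was taken as the lowest concentration that inhibited 90% of pathogen growth after incubation, reported in μg/mL. Broth dilution followed the NCCLS reference standards: M27-A for yeasts and the proposed standard for conidium-forming filamentous fungi. Fluconazole was the reference drug.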

Staphylococcus aureus = experiment: Antibacterial activity against Staphylococcus aureus by NCCLS broth microdilution method
Candida albicans = experiment: Antifungal activity against Candida albicans by NCCLS broth microdilution method; how it was run: as §1
Aspergillus niger = experiment: Antifungal activity against Aspergillus niger by NCCLS broth microdilution method; how it was run: as §1
Cryptococcus neoformans = experiment: Antifungal activity against Cryptococcus neoformans by NCCLS broth microdilution method; how it was run: as §1
Pseudomonas aeruginosa = experiment: Antibacterial activity against Pseudomonas aeruginosa by NCCLS broth microdilution method
Klebsiella pneumoniae = experiment: Antibacterial activity against Klebsiella pneumoniae by NCCLS broth microdilution method
Bacillus subtilis = experiment: Antibacterial activity against Bacillus subtilis by NCCLS broth microdilution method
[1] = Lodderomyces parapsilosis, read-out: MIC90
[2] = Staphylococcus aureus, read-out: MIC90
[3] = Candida albicans, read-out: MIC90
[4] = Aspergillus niger, read-out: MIC90
[5] = Cryptococcus neoformans, read-out: MIC90
[6] = Pseudomonas aeruginosa, read-out: MIC90
[7] = Klebsiella pneumoniae, read-out: MIC90
[8] = Bacillus subtilis, read-out: MIC90

Row | Compound | MIC90 (Candida parapsilosis) | MIC90 (Staphylococcus aureus) | MIC90 (Candida albicans) | MIC90 (Aspergillus niger) | MIC90 (Cryptococcus neoformans) | MIC90 (Pseudomonas aeruginosa) | MIC90 (Klebsiella pneumoniae) | MIC90 (Bacillus subtilis) | MIC90 (Candida parapsilosis; [1]) | MIC90 (Staphylococcus aureus; [2]) | MIC90 (Candida albicans; [3]) | MIC90 (Aspergillus niger; [4]) | MIC90 (Cryptococcus neoformans; [5]) | MIC90 (Pseudomonas aeruginosa; [6]) | MIC90 (Klebsiella pneumoniae; [7]) | MIC90 (Bacillus subtilis; [8])
1 | CON=C1C2CC(C)CC1C(c1ccccc1Cl)NC2c1ccccc1Cl (stereo in doubt; 58b) | 4 µg/mL (≈ 9.92 µM) | 8 µg/mL (≈ 19.8 µM) | 4 µg/mL (≈ 9.92 µM) | 2 µg/mL (≈ 4.96 µM) | 2 µg/mL (≈ 4.96 µM) | 16 µg/mL (≈ 39.7 µM) | 16 µg/mL (≈ 39.7 µM) | 32 µg/mL (≈ 79.3 µM) | – | – | – | – | – | – | – | –
2 | CC12CCCC(/C1=N\O)C(c1ccccc1F)NC2c1ccccc1F (stereo not drawn) | – | – | – | – | – | – | – | – | 8 µg/mL (≈ 22.4 µM) | 8 µg/mL (≈ 22.4 µM) | 8 µg/mL (≈ 22.4 µM) | 64 µg/mL (≈ 180 µM) | 64 µg/mL (≈ 180 µM) | 32 µg/mL (≈ 89.8 µM) | 16 µg/mL (≈ 44.9 µM) | 32 µg/mL (≈ 89.8 µM)
3 | COc1ccc(C2NC(c3ccc(OC)cc3)C3(C)CCCC2/C3=N\O)cc1 (stereo not drawn) | – | – | – | – | – | – | – | – | > 128 µg/mL | 32 µg/mL (≈ 84.1 µM) | 128 µg/mL (≈ 336 µM) | 128 µg/mL (≈ 336 µM) | > 128 µg/mL | > 128 µg/mL | 64 µg/mL (≈ 168 µM) | 128 µg/mL (≈ 336 µM)
4 | CC1CC2C(=NO)C(C1)C(c1cccc(Cl)c1)NC2c1cccc(Cl)c1 (stereo not drawn) | – | – | – | – | – | – | – | – | 128 µg/mL (≈ 329 µM) | 64 µg/mL (≈ 164 µM) | 64 µg/mL (≈ 164 µM) | 64 µg/mL (≈ 164 µM) | > 128 µg/mL | 64 µg/mL (≈ 164 µM) | 32 µg/mL (≈ 82.2 µM) | 32 µg/mL (≈ 82.2 µM)
5 | CO/N=C1\C2CCCC1(C)C(c1ccccc1F)NC2c1ccccc1F (stereo not drawn) | – | – | – | – | – | – | – | – | 8 µg/mL (≈ 21.6 µM) | 4 µg/mL (≈ 10.8 µM) | 4 µg/mL (≈ 10.8 µM) | 16 µg/mL (≈ 43.2 µM) | 8 µg/mL (≈ 21.6 µM) | 8 µg/mL (≈ 21.6 µM) | 4 µg/mL (≈ 10.8 µM) | 16 µg/mL (≈ 43.2 µM)
6 | COc1ccccc1C1NC(c2ccccc2OC)C2(C)CCCC1/C2=N\O (stereo not drawn) | – | – | – | – | – | – | – | – | 128 µg/mL (≈ 336 µM) | 64 µg/mL (≈ 168 µM) | > 128 µg/mL | 128 µg/mL (≈ 336 µM) | 64 µg/mL (≈ 168 µM) | 128 µg/mL (≈ 336 µM) | 128 µg/mL (≈ 336 µM) | 64 µg/mL (≈ 168 µM)
7 | CON=C1C2CC(C)CC1C(c1ccc(Cl)cc1)NC2c1ccc(Cl)cc1 (stereo not drawn) | – | – | – | – | – | – | – | – | 16 µg/mL (≈ 39.7 µM) | 16 µg/mL (≈ 39.7 µM) | 32 µg/mL (≈ 79.3 µM) | 64 µg/mL (≈ 159 µM) | 16 µg/mL (≈ 39.7 µM) | 32 µg/mL (≈ 79.3 µM) | 8 µg/mL (≈ 19.8 µM) | 16 µg/mL (≈ 39.7 µM)
8 | CO/N=C1\C2CCCC1(C)C(c1cccc(F)c1)NC2c1cccc(F)c1 (stereo not drawn) | – | – | – | – | – | – | – | – | 64 µg/mL (≈ 173 µM) | 16 µg/mL (≈ 43.2 µM) | 16 µg/mL (≈ 43.2 µM) | 64 µg/mL (≈ 173 µM) | 128 µg/mL (≈ 346 µM) | 32 µg/mL (≈ 86.4 µM) | 32 µg/mL (≈ 86.4 µM) | 128 µg/mL (≈ 346 µM)
9 | CO/N=C1\C2CCCC1(C)C(c1ccc(Cl)cc1)NC2c1ccc(Cl)cc1 (stereo not drawn) | – | – | – | – | – | – | – | – | 16 µg/mL (≈ 39.7 µM) | 32 µg/mL (≈ 79.3 µM) | 16 µg/mL (≈ 39.7 µM) | 8 µg/mL (≈ 19.8 µM) | 8 µg/mL (≈ 19.8 µM) | 64 µg/mL (≈ 159 µM) | 16 µg/mL (≈ 39.7 µM) | 64 µg/mL (≈ 159 µM)
10 | CC1CC2C(=NO)C(C1)C(c1ccccc1Cl)NC2c1ccccc1Cl (stereo in doubt; 52b) | 16 µg/mL (≈ 41.1 µM) | 16 µg/mL (≈ 41.1 µM) | 4 µg/mL (≈ 10.3 µM) | 32 µg/mL (≈ 82.2 µM) | 64 µg/mL (≈ 164 µM) | >128 µg/mL | 32 µg/mL (≈ 82.2 µM) | 64 µg/mL (≈ 164 µM) | – | – | – | – | – | – | – | –
11 | CC1CC2C(=NO)C(C1)C(c1ccccc1F)NC2c1ccccc1F (stereo in doubt; 49a) | 128 µg/mL (≈ 359 µM) | 8 µg/mL (≈ 22.4 µM) | 64 µg/mL (≈ 180 µM) | 64 µg/mL (≈ 180 µM) | 64 µg/mL (≈ 180 µM) | 32 µg/mL (≈ 89.8 µM) | 16 µg/mL (≈ 44.9 µM) | – | – | – | – | – | – | – | – | 16 µg/mL (≈ 44.9 µM)
12 | CC12CCCC(/C1=N\O)C(c1ccc(Br)cc1)NC2c1ccc(Br)cc1 (stereo not drawn) | – | – | – | – | – | – | – | – | > 128 µg/mL | 64 µg/mL (≈ 134 µM) | > 128 µg/mL | 128 µg/mL (≈ 268 µM) | 128 µg/mL (≈ 268 µM) | > 128 µg/mL | > 128 µg/mL | > 128 µg/mL
13 | Cc1ccccc1C1NC(c2ccccc2C)C2(C)CCCC1/C2=N\O (stereo not drawn) | – | – | – | – | – | – | – | – | > 128 µg/mL | 128 µg/mL (≈ 367 µM) | 128 µg/mL (≈ 367 µM) | 64 µg/mL (≈ 184 µM) | > 128 µg/mL | > 128 µg/mL | 128 µg/mL (≈ 367 µM) | 64 µg/mL (≈ 184 µM)
14 | CC12CCCC(/C1=N\O)C(c1cccc(F)c1)NC2c1cccc(F)c1 (stereo not drawn) | – | – | – | – | – | – | – | – | 64 µg/mL (≈ 180 µM) | 64 µg/mL (≈ 180 µM) | 32 µg/mL (≈ 89.8 µM) | 128 µg/mL (≈ 359 µM) | > 128 µg/mL | 128 µg/mL (≈ 359 µM) | 32 µg/mL (≈ 89.8 µM) | 128 µg/mL (≈ 359 µM)
15 | CC1CC2C(=NO)C(C1)C(c1cccc(F)c1)NC2c1cccc(F)c1 (stereo in doubt; 50b) | 32 µg/mL (≈ 89.8 µM) | 32 µg/mL (≈ 89.8 µM) | 64 µg/mL (≈ 180 µM) | 32 µg/mL (≈ 89.8 µM) | 64 µg/mL (≈ 180 µM) | 32 µg/mL (≈ 89.8 µM) | 64 µg/mL (≈ 180 µM) | >128 µg/mL | – | – | – | – | – | – | – | –
16 | GENTAMICIN | – | 4 µg/mL | – | – | – | 16 µg/mL | 2 µg/mL | 16 µg/mL | – | – | – | – | – | – | – | –
17 | OC(Cn1cncn1)(Cn1cncn1)c1ccc(F)cc1F [FLUCONAZOLE] | – | – | – | – | – | – | – | – | 2 µg/mL (≈ 6.53 µM) | – | 1 µg/mL (≈ 3.27 µM) | 4 µg/mL (≈ 13.1 µM) | 2 µg/mL (≈ 6.53 µM) | – | – | –
